Values after ≈ are worked out from the molar mass of the structure shown. Active and inactive are the calls of the source. The rule behind the calls is not given here.
Test system: Staphylococcus aureus
Experiment: Antibacterial activity against methicillin-resistant Staphylococcus aureus USA200 measured after overnight incubation by broth double-dilution method
Type: functional
Settings: not given
Summary of the method: (§1)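 MIC by broth double-dilution in liquid Mueller-Hinton medium. Values are reported in µg/mL.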

Compound | MIC [µg/mL]
O=c1c2ccccc2[se]n1-c1ccccc1 [EBSELEN] | 2 (≈ 7.29 µM)

Test system: Staphylococcus aureus
Experiment: Antibacterial activity against methicillin-resistant Staphylococcus aureus USA300 measured after overnight incubation by broth double-dilution method
Type: functional
Settings: not given
Summary of the method: as §1

Compound | MIC [µg/mL]
O=c1c2ccccc2[se]n1-c1ccccc1 [EBSELEN] | 3.9 (≈ 14.2 µM)

Test system: Staphylococcus aureus
Experiment: Antibacterial activity against methicillin-resistant Staphylococcus aureus USA600 measured after overnight incubation by broth double-dilution method
Type: functional
Settings: not given
Summary of the method: as §1

Compound | MIC [µg/mL]
O=c1c2ccccc2[se]n1-c1ccccc1 [EBSELEN] | 3.9 (≈ 14.2 µM)

Test system: Staphylococcus epidermidis
Experiment: Antibacterial activity against Staphylococcus epidermidis ATCC 35984 measured after overnight incubation by broth double-dilution method
Type: functional
Settings: RP62A
Summary of the method: (§2)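 MIC by broth double-dilution in Mueller-Hinton medium. Re-testing at the time-kill inoculum used 1×10^6 CFU/mL.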

Compound | MIC [µg/mL]
O=c1c2ccccc2[se]n1-c1ccccc1 [EBSELEN] | 0.25 (≈ 0.912 µM)

Test system: Enterococcus faecalis
Experiment: Antibacterial activity against Enterococcus faecalis ATCC 29212 measured after overnight incubation by broth double-dilution method
Type: functional
Settings: not given
Summary of the method: as §2

Compound | MIC [µg/mL]
O=c1c2ccccc2[se]n1-c1ccccc1 [EBSELEN] | 0.5 (≈ 1.82 µM)

Test system: Enterococcus faecalis
Experiment: Antibacterial activity against Enterococcus faecalis ATCC 49533 measured after overnight incubation by broth double-dilution method
Type: functional
Settings: not given
Summary of the method: as §2

Compound | MIC [µg/mL]
O=c1c2ccccc2[se]n1-c1ccccc1 [EBSELEN] | ≤ 0.25

Test system: Enterococcus faecium
Experiment: Antibacterial activity against Enterococcus faecium BM4105-RF measured after overnight incubation by broth double-dilution method
Type: functional
Settings: not given
Summary of the method: as §1

Compound | MIC [µg/mL]
O=c1c2ccccc2[se]n1-c1ccccc1 [EBSELEN] | 0.5 (≈ 1.82 µM)

Test system: Enterococcus
Experiment: Antibacterial activity against Vancomycin-resistant Enterococcus measured after overnight incubation by broth double-dilution method
Type: functional
Settings: not given
Summary of the method: as §1

Compound | MIC [µg/mL]
O=c1c2ccccc2[se]n1-c1ccccc1 [EBSELEN] | 1 (≈ 3.65 µM)

Test system: Listeria monocytogenes
Experiment: Antibacterial activity against Listeria monocytogenes ATCC 19115 measured after overnight incubation by broth double-dilution method
Type: functional
Settings: not given
Summary of the method: as §2

Compound | MIC [µg/mL]
O=c1c2ccccc2[se]n1-c1ccccc1 [EBSELEN] | 1 (≈ 3.65 µM)

Test system: Mycolicibacterium smegmatis
Experiment: Antibacterial activity against Mycobacterium smegmatis MC2-155 measured after overnight incubation by broth double-dilution method
Type: functional
Settings: str. MC2 155
Summary of the method: as §1

Compound | MIC [µg/mL]
O=c1c2ccccc2[se]n1-c1ccccc1 [EBSELEN] | 7.8 (≈ 28.4 µM)

Test system: Acinetobacter baumannii
Experiment: Antibacterial activity against Acinetobacter baumannii ATCC 19606 measured after overnight incubation by broth double-dilution method
Type: functional
Settings: not given
Summary of the method: as §2

Compound | MIC [µg/mL]
O=c1c2ccccc2[se]n1-c1ccccc1 [EBSELEN] | 15.6 (≈ 56.9 µM)

Test system: Enterobacter cloacae
Experiment: Antibacterial activity against Enterobacter cloacae ATCC 13047 measured after overnight incubation by broth double-dilution method
Type: functional
Settings: subsp. cloacae ATCC 13047
Summary of the method: as §1

Compound | MIC [µg/mL]
O=c1c2ccccc2[se]n1-c1ccccc1 [EBSELEN] | > 125

Test system: Escherichia coli
Experiment: Antibacterial activity against Escherichia coli MC1061 measured after overnight incubation by broth double-dilution method
Type: functional
Settings: not given
Summary of the method: as §1

Compound | MIC [µg/mL]
O=c1c2ccccc2[se]n1-c1ccccc1 [EBSELEN] | 7.8 (≈ 28.4 µM)

Test system: Klebsiella pneumoniae
Experiment: Antibacterial activity against Klebsiella pneumoniae ATCC 27736 measured after overnight incubation by broth double-dilution method
Type: functional
Settings: not given
Summary of the method: as §1

Compound | MIC [µg/mL]
O=c1c2ccccc2[se]n1-c1ccccc1 [EBSELEN] | > 125

Test system: Pseudomonas aeruginosa
Experiment: Antibacterial activity against Pseudomonas aeruginosa ATCC 27853 measured after overnight incubation by broth double-dilution method
Type: functional
Settings: not given
Summary of the method: as §2

Compound | MIC [µg/mL]
O=c1c2ccccc2[se]n1-c1ccccc1 [EBSELEN] | > 125

Test system: Salmonella enterica
Experiment: Antibacterial activity against Salmonella enterica ATCC 14028 measured after overnight incubation by broth double-dilution method
Type: functional
Settings: not given
Summary of the method: as §2

Compound | MIC [µg/mL]
O=c1c2ccccc2[se]n1-c1ccccc1 [EBSELEN] | > 125

Test system: Staphylococcus epidermidis
Experiment: Antibacterial activity against Staphylococcus epidermidis ATCC 12228 measured after overnight incubation by broth double-dilution method
Type: functional
Settings: not given
Summary of the method: as §2

Compound | MIC [µg/mL]
O=c1c2ccccc2[se]n1-c1ccccc1 [EBSELEN] | > 125

Test system: Staphylococcus aureus
Experiment: Bacteriostatic activity against methicillin-resistant Staphylococcus aureus S22 at 0.5 times MIC measured up to 3 to 6 hrs by time kill analysis
Type: functional
Settings: not given

Compound | Activity
O=c1c2ccccc2[se]n1-c1ccccc1 [EBSELEN] | Active

Test system: Staphylococcus aureus
Experiment: Bacteriostatic activity against methicillin-resistant Staphylococcus aureus S22 at MIC measured up to 3 to 6 hrs by time kill analysis
Type: functional
Settings: not given

Compound | Activity
O=c1c2ccccc2[se]n1-c1ccccc1 [EBSELEN] | Active

Test system: Staphylococcus aureus
Experiment: Bactericidal activity against methicillin-resistant Staphylococcus aureus S22 at 4 times MIC measured after 24 hrs by time kill analysis
Type: functional
Settings: not given

Compound | Activity
O=c1c2ccccc2[se]n1-c1ccccc1 [EBSELEN] | Active

Test system: Staphylococcus aureus
Experiment: Antibiofilm activity against methicillin-sensitive Staphylococcus aureus ATCC 6538 assessed as reduction of biofilm at […] ug/ml measured after 24 hrs by crystal violet staining based method relative to untreated control
Type: functional
Design: scale not given: the % may be the effect or the level left
Settings: not given

Compound | Activity [%]
O=c1c2ccccc2[se]n1-c1ccccc1 [EBSELEN] | 20

Test system: Staphylococcus aureus
Experiment: Antibiofilm activity against methicillin-sensitive Staphylococcus aureus ATCC 6538 assessed as reduction in biofilm mass at 2 ug/ml measured after 24 hrs by crystal violet staining based method relative to control
Type: functional
Design: scale not given: the % may be the effect or the level left
Settings: not given

Compound | Activity [%]
O=c1c2ccccc2[se]n1-c1ccccc1 [EBSELEN] | 60

Test system: Staphylococcus epidermidis
Experiment: Antibiofilm activity against Staphylococcus epidermidis ATCC 35984 assessed as reduction of biofilm at […] ug/ml measured after 24 hrs by crystal violet staining based method relative to control
Type: functional, RP62A
Design: scale not given: the % may be the effect or the level left
Settings: not given

Compound | Activity [%]
O=c1c2ccccc2[se]n1-c1ccccc1 [EBSELEN] | 20

Test system: not listed separately
Experiment: Cytotoxicity against mouse RBCs assessed as hemolysis up to […] measured after 1 hr
Type: toxicity, Erythrocyte
Settings: mouse red blood cells, read-out: Activity

Compound | hemolysis at 1 h [%]
O=c1c2ccccc2[se]n1-c1ccccc1 [EBSELEN] | ≤ 20

Test system: not listed separately
Experiment: Cytotoxicity against HEK293 cells assessed as cell death up to 10 ug/ml measured after 24 hrs by resazurin dye-based fluorescence analysis relative to untreated control
Type: toxicity
Settings: human, hek293, 24 h

Compound | Activity
O=c1c2ccccc2[se]n1-c1ccccc1 [EBSELEN] | Non-Toxic

Test system: Staphylococcus aureus
Experiment: Antibacterial activity against methicillin-resistant Staphylococcus aureus S22 using 1 10^6CFU/ml measured after overnight incubation by broth double-dilution method
Type: functional
Settings: not given

Compound | Activity
O=c1c2ccccc2[se]n1-c1ccccc1 [EBSELEN] | Active

Reference: ChEMBL document CHEMBL3864121, “Development of ebsulfur analogues as potent antibacterials against methicillin-resistant Staphylococcus aureus” (Bioorg Med Chem, 2016)
